Data reported in ChEMBL document CHEMBL4196135, “Helvolic Acid Derivatives with Antibacterial Activities against Streptococcus agalactiae from the Marine-Derived Fungus Aspergillus fumigatus HNMF0047” (2018).
≈ marks a conversion by molar mass, not a printed value. Calls of active or inactive are those of the source. The rule behind the calls is not given here.

Key:
[1] = test system: Staphylococcus aureus; experiment: Antimicrobial activity against Staphylococcus aureus after 24 hrs by two-fold dilution method; type: functional
Outline: (§1)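 Two-fold serial dilution assay reporting MIC in μg/mL, run alongside Staphylococcus aureus, Escherichia coli, Bacillus subtilis and Streptococcus agalactiae. Tobramycin served as positive control.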

[2] = test system: Streptococcus agalactiae; experiment: Antimicrobial activity against Streptococcus agalactiae after 24 hrs by two-fold dilution method; type: functional; outline: as §1
[3] = test system: Bacillus subtilis; experiment: Antimicrobial activity against Bacillus subtilis at 128 ug/ml after 24 hrs by two-fold dilution method; type: functional, organism-based
[4] = test system: Escherichia coli; experiment: Antimicrobial activity against Escherichia coli at 128 ug/ml after 24 hrs by two-fold dilution method; type: functional, organism-based

Compound	MIC [1] [µg/mL]	MIC [2] [µg/mL]	Activity [3]	Activity [4]
NC[C@H]1O[C@H](O[C@H]2[C@H](O)[C@@H](O[C@H]3O[C@H](CO)[C@@H](O)[C@H](N)[C@H]3O)[C@H](N)C[C@@H]2N)[C@H](N)C[C@@H]1O [TOBRAMYCIN]	1 (≈ 2.14 µM)	32 (≈ 68.4 µM)		
CC(=O)O[C@@H]1C(=O)[C@@]2(C)[C@@H](CC[C@H]3C4=C(CCC=C(C)C)C(=O)O[C@H]4C[C@@]32C)[C@@]2(C)C=CC(=O)[C@@H](C)[C@H]12	> 128	> 128	inactive	inactive
CCC(=O)O[C@@H]1C(=O)[C@@]2(C)[C@@H](CC[C@H]3C4=C(CCC=C(C)C)C(=O)O[C@H]4C[C@@]32C)[C@@]2(C)C=CC(=O)[C@@H](C)[C@H]12	> 128	> 128	inactive	inactive
CC(=O)O[C@@H]1C(=O)[C@@]2(C)[C@@H](CC[C@H]3C4=C(CCC=C(C)C)C(=O)O[C@H]4C[C@@]32C)[C@@]2(C)CCC(=O)[C@@H](C)[C@H]12	> 128	> 128	inactive	inactive
CC(=O)O[C@H]1C[C@@]2(C)[C@@H](CC[C@H]3[C@@]4(C)C=CC(=O)[C@@H](C)[C@@H]4[C@H](OC(C)=O)C(=O)[C@@]32C)/C1=C1\CC[C@@H](C(C)(C)O)OC1=O	> 128	64 (≈ 109 µM)	inactive	inactive
CC(=O)O[C@H]1C[C@@]2(C)[C@@H](CC[C@H]3[C@@]4(C)C=CC(=O)[C@@H](C)[C@@H]4[C@H](OC(C)=O)C(=O)[C@@]32C)/C1=C1\CC[C@H](C(C)(C)O)OC1=O	> 128	> 128	inactive	inactive
CC(C)=CCCC1=C2[C@H](C[C@@]3(C)[C@H]2CC[C@H]2[C@@]4(C)CCC(=O)[C@@H](C)[C@@H]4[C@H](O)C(=O)[C@@]23C)OC1=O	> 128	> 128	inactive	inactive
CC(=O)O[C@H]1C[C@@]2(C)[C@@H](CC[C@H]3[C@@]4(C)C=CC(=O)[C@@H](C)[C@@H]4[C@H](OC(C)=O)C(=O)[C@@]32C)/C1=C(\CCC=C(C)C)C(=O)O [HELVOLIC ACID]	16 (≈ 28.1 µM)	8 (≈ 14.1 µM)	inactive	inactive
CCC(=O)O[C@@H]1C(=O)[C@@]2(C)[C@@H](CC[C@H]3/C(=C(\CCC=C(C)C)C(=O)O)[C@@H](OC(C)=O)C[C@@]32C)[C@@]2(C)C=CC(=O)[C@@H](C)[C@H]12	8 (≈ 13.7 µM)	2 (≈ 3.43 µM)	inactive	inactive
CC(C)=CCCC1=C2[C@H](C[C@@]3(C)[C@H]2CC[C@H]2[C@@]4(C)C=CC(=O)[C@@H](C)[C@@H]4[C@H](O)C(=O)[C@@]23C)OC1=O	> 128	> 128	inactive	inactive
CCC(=O)O[C@H]1C[C@@]2(C)[C@@H](CC[C@H]3[C@@]4(C)C=CC(=O)[C@@H](C)[C@@H]4[C@H](OC(C)=O)C(=O)[C@@]32C)/C1=C(\CCC=C(C)C)C(=O)O	16 (≈ 27.5 µM)	16 (≈ 27.5 µM)	inactive	inactive
